Source: PMC12123727 (BMC Cancer, 2025)

Experiment: Phase 1 safety evaluation
Assay type: in vivo, human
Conditions: for Dose interruption: due to thrombocytopenia; for tolerability: Chinese patients with r/r B cell NHL, 40-80 mg BID
Outline: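 3 + 3 escalation of oral test compound, 40, 60 or 80 mg BID 4 h apart, 7 days on and 7 off, after a single dose on D-3. Investigators graded AEs at every visit per CTCAE v5.0. DLT was assessed over cycle 1 and covered grade 4 cytopenias, febrile or bleeding grade ≥3 cytopenias, and grade ≥3 non-hematological toxicity. Safety set: ≥1 dose and ≥1 safety evaluation.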

## CN(C)Cc1c(C(=O)NCCOc2ccc(C(=O)NO)cc2)oc2ccccc12 [abexinostat, Abexinostat]
40 mg BID (n = 4), Any grade
  TEAE: Abnormal ST segment on electrocardiogram: 0 n (%)
  TEAE: Abnormal T-wave on electrocardiogram: 0 n (%)
  TEAE: Anemia: 1 (25.0) n (%)
  TEAE: Any TEAEs: 4 (100) n (%)
  TEAE: Diarrhea: 0 n (%)
  TEAE: Elevated low-density lipoprotein: 1 (25.0) n (%)
  TEAE: Elevated α-hydroxybutyrate dehydrogenase: 1 (25.0) n (%)
  TEAE: Fatigue: 1 (25.0) n (%)
  TEAE: Hypercholesterolemia: 1 (25.0) n (%)
  TEAE: Hyperglycemia: 1 (25.0) n (%)
  TEAE: Hypertriglyceridemia: 1 (25.0) n (%)
  TEAE: Hyperuricemia: 1 (25.0) n (%)
  TEAE: Hypoalbuminemia: 2 (50.0) n (%)
  TEAE: Hypoproteinemia: 1 (25.0) n (%)
  TEAE: Leukopenia: 0 n (%)
  TEAE: Lymphopenia: 0 n (%)
  TEAE: Nausea: 0 n (%)
  TEAE: Neutropenia: 1 (25.0) n (%)
  TEAE: Thrombocytopenia: 2 (50.0) n (%)
  TEAE: Urinary white blood cell positivity: 1 (25.0) n (%)
40 mg BID (n = 4), ≥ Grade 3
  TEAE: Any TEAEs: 1 (25.0) n (%)
  TEAE: Thrombocytopenia: 1 (25.0) n (%)
40 mg BID group
  Dose interruption: one patient
60 mg BID (n = 3), Any grade
  TEAE: Abnormal ST segment on electrocardiogram: 1 (33.3) n (%)
  TEAE: Abnormal T-wave on electrocardiogram: 1 (33.3) n (%)
  TEAE: Anemia: 1 (33.3) n (%)
  TEAE: Any TEAEs: 3 (100) n (%)
  TEAE: Diarrhea: 1 (33.3) n (%)
  TEAE: Elevated low-density lipoprotein: 2 (66.7) n (%)
  TEAE: Elevated α-hydroxybutyrate dehydrogenase: 1 (33.3) n (%)
  TEAE: Fatigue: 1 (33.3) n (%)
  TEAE: Hypercholesterolemia: 1 (33.3) n (%)
  TEAE: Hyperglycemia: 0 n (%)
  TEAE: Hypertriglyceridemia: 2 (66.7) n (%)
  TEAE: Hyperuricemia: 1 (33.3) n (%)
  TEAE: Hypoalbuminemia: 2 (66.7) n (%)
  TEAE: Hypoproteinemia: 2 (66.7) n (%)
  TEAE: Leukopenia: 1 (33.3) n (%)
  TEAE: Lymphopenia: 1 (33.3) n (%)
  TEAE: Nausea: 1 (33.3) n (%)
  TEAE: Neutropenia: 1 (33.3) n (%)
  TEAE: Thrombocytopenia: 2 (66.7) n (%)
  TEAE: Urinary white blood cell positivity: 1 (33.3) n (%)
60 mg BID (n = 3), ≥ Grade 3
  TEAE: Any TEAEs: 2 (66.7) n (%)
  TEAE: Hypertriglyceridemia: 1 (33.3) n (%)
  TEAE: Thrombocytopenia: 1 (33.3) n (%)
60 mg BID group
  Dose interruption: one patient
60 mg BID group, thrombocytopenia
  Dose reduction due to TEAEs: one patient
80 mg BID (n = 4), Any grade
  TEAE: Abnormal ST segment on electrocardiogram: 2 (50.0) n (%)
  TEAE: Abnormal T-wave on electrocardiogram: 3 (75.0) n (%)
  TEAE: Anemia: 2 (50.0) n (%)
  TEAE: Any TEAEs: 4 (100) n (%)
  TEAE: Diarrhea: 3 (75.0) n (%)
  TEAE: Elevated low-density lipoprotein: 0 n (%)
  TEAE: Elevated α-hydroxybutyrate dehydrogenase: 1 (25.0) n (%)
  TEAE: Fatigue: 2 (50.0) n (%)
  TEAE: Hypercholesterolemia: 1 (25.0) n (%)
  TEAE: Hyperglycemia: 2 (50.0) n (%)
  TEAE: Hypertriglyceridemia: 3 (75.0) n (%)
  TEAE: Hyperuricemia: 1 (25.0) n (%)
  TEAE: Hypoalbuminemia: 1 (25.0) n (%)
  TEAE: Hypoproteinemia: 2 (50.0) n (%)
  TEAE: Leukopenia: 3 (75.0) n (%)
  TEAE: Lymphopenia: 2 (50.0) n (%)
  TEAE: Nausea: 2 (50.0) n (%)
  TEAE: Neutropenia: 3 (75.0) n (%)
  TEAE: Thrombocytopenia: 1 (25.0) n (%)
  TEAE: Urinary white blood cell positivity: 1 (25.0) n (%)
80 mg BID (n = 4), ≥ Grade 3
  TEAE: Any TEAEs: 2 (50.0) n (%)
  TEAE: Hyperglycemia: 1 (25.0) n (%)
  TEAE: Hypertriglyceridemia: 2 (50.0) n (%)
80 mg BID group, QTc interval prolongation
  Dose reduction due to TEAEs: one patient
7 days on, 7 days off, oral
  recommended phase 2 dose (RP2D): 80 mg BID
  tolerability: well-tolerated
Listed as Abexinostat
  tolerability: favorable tolerability
Total (n = 11), Any grade
  TEAE: Abnormal ST segment on electrocardiogram: 3 (27.3) n (%)
  TEAE: Abnormal T-wave on electrocardiogram: 4 (36.4) n (%)
  TEAE: Anemia: 4 (36.4) n (%)
  TEAE: Any TEAEs: 11 (100) n (%)
  TEAE: Diarrhea: 4 (36.4) n (%)
  TEAE: Elevated low-density lipoprotein: 3 (27.3) n (%)
  TEAE: Elevated α-hydroxybutyrate dehydrogenase: 3 (27.3) n (%)
  TEAE: Fatigue: 4 (36.4) n (%)
  TEAE: Hypercholesterolemia: 3 (27.3) n (%)
